PubChem BioAssay AID449757 (Broad Institute, 2010)
Calls of active or inactive are those of the source.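 How the source made its calls: active means compounds whose fitted caspase activation midpoint falls no more than tenfold above the top tested dose; inconclusive means flat fit with activity between 30 and 70 percent, or failed fit; inactive means the rest.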

The molecules below were run on MEF Flag-A1-IRES-BIM, caspase-Glo luminescence, 3 h (assay: caspase activation in A1/BIM-primed MEFs, dose response, A1 (Bcl2A1) inhibitor project, cell-based, alternate construct, luminescence (AID 449757)).
Outline: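 Assay system: mouse embryonic fibroblasts primed via Flag-A1-IRES-BIM expression construct; quantity: 2500 cells per well, seeded one day before compound; medium: RPMI-1640 growth medium with 10% FBS; doses: 100 nL compound added per well by pin transfer; timing: 3-h compound at 37 °C, 30-min cooling, 1-h reagent at RT; measured by: CaspaseGlo luminescence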
With `COc1cc(NC(=O)c2ccccc2)c(OC)cc1NC(=O)Cc1ccc(Br)cc1` the AC50 was > 35 µM (inactive).
For `O=C(NCCc1ccccc1)C(c1cccs1)N(C(=O)CCl)c1ccc(Cl)cc1` (centres undefined), the AC50 was 13.3 µM.
For `CCOc1ccc(-n2c(SCC(=O)Nc3ccc(Br)cc3)nc3n[nH]c(C)c3c2=N)cc1`, the AC50 was 31 µM.
With `O=C(Nc1ccc2oc(-c3ccccc3F)nc2c1)c1ccccc1F` the AC50 was > 35 µM (inactive).
For `Cc1ccc(NC(=O)CSc2nc3nc(C)c(Br)cc3[nH]2)cc1F`, the AC50 was > 35 µM (inactive).
Molecule `Cc1ccc(C(=O)/C=C\C(=O)c2ccc(C)cc2)cc1` has an AC50 of 36.7 µM.
For `CN(C)C/C=C(\c1ccc(Br)cc1)c1cccnc1`, the AC50 was > 35 µM (inactive).
In the case of `Cc1cc(=O)[nH]c(SCC(=O)Nc2ccc(Br)cc2)c1C#N`, the AC50 was > 35 µM (inactive).
In the case of `COc1ccc(NC(=S)NC(NC(=O)/C=C/c2ccccc2)C(Cl)(Cl)Cl)cc1` (centres undefined), the AC50 was > 35 µM (inactive).
For `Cc1ccc(C2(c3ccc(C)cc3)CC2C(=O)Nc2ccc([N+](=O)[O-])cc2O)cc1` (centres undefined), the AC50 was > 35 µM (inactive).
For `COc1ccc(-c2cc3ccccc3oc2=O)cc1NC(=S)NC(=O)c1ccc2c(c1)OCCO2`, the AC50 was 6.36 µM.
With `O=C(N/C=N/OCc1ccc(Cl)cc1Cl)NOCc1ncc(C(F)(F)F)cc1Cl` the AC50 was > 35 µM (inactive).
Molecule `COc1ccccc1-c1cc(C(F)(F)F)nc(S(=O)(=O)CCCC(=O)N2CCOCC2)n1` has an AC50 of 8.31 µM.
Molecule `COc1cc(/C=C2/C(=N)N3C=CSC3=NC2=O)ccc1OCCCOc1cc(C)ccc1C` has an AC50 of 16.2 µM.
For `CC(=O)Nc1ncnc2c1c(-c1ccc(Cl)cc1)nn2C(C)(C)C`, the AC50 was > 35 µM (inactive).
`CN1C2CCC1/C(=C/c1ccccn1)C(=O)/C2=C\c1ccccn1` was tested, and the AC50 was > 35 µM (inactive).
`COc1cc(NC(=O)c2ccc(C)cc2C)ccc1NC(=O)c1cc2ccccc2o1` was tested, and the AC50 was 32.3 µM.
With `CC(=O)OC(C)(C)/C=C/C(=O)C(C)(O)C1[C@H](O)C[C@@]2(C)C3CC=C4C(CC[C@@H](O)C4(C)C)[C@]3(CO)C(=O)C[C@]12C` (some centres undefined) the AC50 was > 35 µM (inactive).
For `Cc1cc(NC(=O)CSc2nc3cc(Cl)ccc3c(=O)n2Cc2ccco2)no1`, the AC50 was > 35 µM (inactive).
With `COc1ccc(-c2oc(=O)c3cc(OC)c(OC)cc3c2/C=C/c2cccc([N+](=O)[O-])c2)cc1` the AC50 was > 35 µM (inactive).
For `Cc1ccc2c(c1)c(C1=c3ccccc3=NC1=O)c(O)n2C`, the AC50 was > 35 µM (inactive).
In the case of `CCOCCCNC(=O)c1ccc2c(c1)N=C(CC)c1cc(Br)ccc1S2`, the AC50 was > 35 µM (inactive).
Work on `CCOC(=O)C(C(=O)OCC)c1cc(Br)c2noc3c2c1C(=O)c1ccccc1-3` yielded an AC50 of 14.8 µM.
With `COc1ccc(-c2ccc3c(c2)S(=O)(=O)c2cccc(C(=O)NC[C@@H]4CCCO4)c2C3=O)cc1OC` the AC50 was > 35 µM (inactive).
`O=C(Nc1ccc2oc(-c3cccc(F)c3)nc2c1)c1ccccc1F` was tested, and the AC50 was > 35 µM (inactive).
`COC(=O)Cc1csc(/N=C/c2c(O)n(-c3cccc(C(F)(F)F)c3)c(=O)c3ccccc23)n1` was tested, and the AC50 was 18.1 µM.
With `Cc1ccc2c(c1)C(=O)C(=O)N2Cc1ccc(Br)cc1` the AC50 was > 35 µM (inactive).
`COC(=O)CSc1nc(N)c2c3c(sc2n1)C(c1ccccc1)SC(c1ccccc1)C3` (centres undefined) was tested, and the AC50 was > 35 µM (inactive).
Molecule `COc1cc(SC#N)ccc1N=Cc1c(C)[nH]n(-c2ccc(C)cc2)c1=O` has an AC50 of 25.3 µM.
Molecule `Cc1ccc(NC(=O)c2ccc(N/N=C/c3cccc(O)c3)c([N+](=O)[O-])c2)cc1` has an AC50 of 34.6 µM.
For `CCOc1ccc(NCc2cccn2-c2nnc(N3CCC(C(=O)NCCCN4CC(C)CC(C)C4)CC3)s2)cc1` (centres undefined), the AC50 was > 35 µM (inactive).
In the case of `COc1cc(/C=C(/C#N)c2nc3ccccc3[nH]2)ccc1OCC(=O)Nc1ccccc1C(C)C`, the AC50 was 16.1 µM.
With `COc1ccccc1C(=O)Nc1ccnn1C1CCN(Cc2cn(C)c3ccccc23)CC1` the AC50 was > 35 µM (inactive).
In the case of `O=S1(=O)CCOC[C@H](CC2CCCCC2)N1Cc1cccc(Cl)c1`, the AC50 was > 35 µM (inactive).
With `CC(=O)OC(C)(C)/C=C/C(=O)[C@](C)(O)C1[C@H](O)C[C@@]2(C)C3CC=C4C(C[C@H](O)C(=O)C4(C)C)[C@]3(C)C(=O)C[C@]12C` (some centres undefined) the AC50 was > 35 µM (inactive).
Molecule `CCOc1ccc2nc(NCCNC(=O)Nc3cccc(C)c3)c(C#N)cc2c1` has an AC50 of 33.9 µM.
In the case of `O=C(Nc1ccc([N+](=O)[O-])cc1)c1nc[nH]c1C(=O)NC1CCCCC1`, the AC50 was > 35 µM (inactive).
With `O=C1/C(=C/c2ccc(N3CCOCC3)o2)SC(=Nc2ccccc2)N1CCc1c[nH]c2ccccc12` the AC50 was > 35 µM (inactive).
`COc1cccc(C(=O)C(C#N)=C(SC)SC)c1` was tested, and the AC50 was > 35 µM (inactive).
`O=C1/C(=C\c2c(NCCOCCO)nc3ccccn3c2=O)SC(=S)N1Cc1ccco1` was tested, and the AC50 was > 35 µM (inactive).
For `COc1ccccc1-c1cn[nH]c1-c1ccc(OCc2ccccc2)cc1O`, the AC50 was > 35 µM (inactive).
For `CCOc1cc(/C=C\[N+](=O)[O-])ccc1OCC(=O)Nc1ccccc1C`, the AC50 was 6.53 µM.
`COc1cc(/C=C(/C#N)c2nc3ccccc3[nH]2)ccc1OCC(=O)Nc1ccccc1C` was tested, and the AC50 was 6.32 µM.
In the case of `CCOC(=O)/C(=C\c1ccc([N+](=O)[O-])cc1)C(=O)c1cc(C(C)=O)c(Nc2ccccc2)s1`, the AC50 was 1.81 µM.
Work on `Oc1ccc(/C=N/N2CCN(C3c4ccccc4-c4ccccc43)CC2)cc1O` yielded an AC50 of 24 µM.
In the case of `COc1cc(CN2CCN(c3cc(C)ccc3C)CC2)ccc1O`, the AC50 was > 35 µM (inactive).
Molecule `Cc1[nH]nc2nc(SCC(=O)NCCC3=CCCCC3)n(-c3ccc(Br)cc3)c(=N)c12` has an AC50 of 17.1 µM.
In the case of `O=C(Nc1ccc2oc(-c3ccccc3)nc2c1)c1ccccc1F`, the AC50 was > 35 µM (inactive).
With `CC(C)c1cccc(-c2ccc3c(c2)S(=O)(=O)c2cccc(C(=O)NC4CCCC4)c2C3=O)c1` the AC50 was > 35 µM (inactive).
In the case of `CCc1ccc(NC(=O)c2nc(S(=O)(=O)Cc3ccccc3)ncc2Cl)cc1`, the AC50 was > 35 µM (inactive).
In the case of `COC(=O)c1ccc2c(=O)n(Cc3ccc4c(c3)OCO4)c(=S)[nH]c2c1`, the AC50 was > 35 µM (inactive).
`O=C(CCl)N=c1sccn1Cc1ccccc1Cl` was tested, and the AC50 was > 35 µM (inactive).
With `CCN(C(=O)CCN1C(=O)c2ccccc2S1(=O)=O)c1ccccc1` the AC50 was > 35 µM (inactive).
Molecule `CCCCNC(=O)c1ccc(Cn2c(=S)[nH]c3c([nH]c4ccc(OC)cc43)c2=O)cc1` has an AC50 of 4.77 µM.
For `O=[N+]([O-])/C=C/c1cn(Cc2ccc(Cl)cc2)c2ccccc12`, the AC50 was 15.9 µM.
Work on `CCc1nc(N=Nc2c(O)[nH]c3ccccc23)c2c3c(sc2n1)CCC3` yielded an AC50 of 20.7 µM.
For `COc1ccc(-c2c(C#N)c(N)nc(Sc3ccc(Cl)cc3)c2C#N)cc1`, the AC50 was > 35 µM (inactive).
With `N#Cc1c(C(F)(F)F)cc(-c2ccccc2)nc1SCC(=O)Nc1sc2c(c1C#N)CCC2` the AC50 was > 35 µM (inactive).
In the case of `COc1ccc(Oc2cc(NC(=O)c3nn(C)cc3[N+](=O)[O-])cc([N+](=O)[O-])c2)cc1`, the AC50 was 21.3 µM.
In the case of `COc1ccc(-c2ccc3c(c2)S(=O)(=O)c2cccc(C(=O)NCCOc4ccccc4)c2C3=O)cc1OC`, the AC50 was > 35 µM (inactive).
With `Cc1ccc(-c2nc(NC(=O)c3nn(C)cc3[N+](=O)[O-])sc2C)cc1` the AC50 was 6.7 µM.
In the case of `CCC(Sc1nc2cc3c(cc2c(=O)n1Cc1ccco1)OCO3)C(=O)Nc1cccc(OC)c1` (centres undefined), the AC50 was > 35 µM (inactive).
`O=C(COc1ccc(/C=N/NC(=O)c2cc3ccccc3o2)cc1Br)Nc1ccccc1` gave an AC50 of 25.3 µM.
In the case of `C/C1=C\[C@@H](C)C/C=C/[C@H]2[C@@H]3O[C@]3(C)[C@@H](C)[C@H]3[C@H](Cc4c[nH]c5ccccc45)NC(=O)[C@]32C(=O)/C=C/C(=O)[C@@H]1O`, the AC50 was 9.84 µM.
`Cn1c(=NC(=O)CCl)sc2ccccc21` was tested, and the AC50 was > 35 µM (inactive).
In the case of `Cc1occc1-c1nnc(SCC(=O)NCCc2ccccc2)n1Cc1ccccc1`, the AC50 was > 35 µM (inactive).
With `CCc1nn(-c2cc(Oc3cccc4ccccc34)nc(-c3ccccc3)n2)c(N)c1C#N` the AC50 was > 35 µM (inactive).
In the case of `Cc1ccc(C)c(S(=O)(=O)NCC(=O)Nc2sc3c(c2C(N)=O)CCC(C)C3)c1` (centres undefined), the AC50 was > 35 µM (inactive).
For `COc1ccc(C2Nc3ccc4ccccc4c3-c3c2c(=O)oc2ccccc32)cc1` (centres undefined), the AC50 was 14.9 µM.
`CC1CC(C)CN(C(=O)c2ccc(-c3ccc([N+](=O)[O-])cc3)o2)C1` (centres undefined) was tested, and the AC50 was > 35 µM (inactive).
In the case of `CC1(C)C[C@H](O)[C@]2(CO)[C@H](O)C[C@]3(C)C(=CCC4[C@@]5(C)CC[C@H](O)C(C)(C)C5CC[C@]43C)[C@@H]2C1` (some centres undefined), the AC50 was > 35 µM (inactive).
Work on `Nc1c(C(=O)Nc2ccc(S(=O)(=O)N3CCCC3)cc2)sc2nc3ccc(OC(F)(F)F)cc3cc12` yielded an AC50 of 23.3 µM.
`COc1cc2ncnc(NCc3ccc(F)cc3)c2cc1OC` was tested, and the AC50 was > 35 µM (inactive).
`COc1ccccc1CCNC(C)CCc1ccc(O)cc1` (centres undefined) was tested, and the AC50 was > 35 µM (inactive).
`COC(=O)c1ccc2c(c1)C(C)(C)C(/C=C/c1ccccc1O)=[N+]2C` showed an AC50 of 11.3 µM.
With `COc1ccc(Cn2c(SCc3ccc(C)cc3)nc3cc(OC)c(OC)cc3c2=N)cc1Cl` the AC50 was > 35 µM (inactive).
Work on `COc1ccc(C(=O)/C=C/C(=O)N(CC(=O)NC2CCCCC2)Cc2cccs2)c(O)c1` yielded an AC50 of 24.5 µM.
`O=C(N=Nc1c(O)[nH]c2ccc([N+](=O)[O-])cc12)c1cc(-c2ccccc2Cl)nc2ccccc12` was tested, and the AC50 was > 35 µM (inactive).
In the case of `CCOC(=O)COc1ccccc1/C=C\[N+](=O)[O-]`, the AC50 was 10.5 µM.
`Cc1nn(Cc2ccc(Cl)cc2Cl)c(C)c1NC(=O)Cn1nc([N+](=O)[O-])c(Cl)c1C` was tested, and the AC50 was > 35 µM (inactive).
With `CCOC(=O)/C=c1\s/c(=C\c2ccc(C(=O)OC)cc2)c(=O)n1CC(=O)Nc1ccccc1` the AC50 was > 35 µM (inactive).
Molecule `CC1=CC(=O)C(C(C)C)=C/C1=N/OS(=O)(=O)c1ccccc1` has an AC50 of 6.53 µM.
`CC1CCc2c(sc3nc(C(C)(C)C)nc(N4CCN(C(=O)CCl)CC4)c23)C1` (centres undefined) showed an AC50 of 10.2 µM.
Molecule `O=C(Cn1c(C(F)(F)F)nc2ccccc21)N=Nc1c(O)[nH]c2ccc(Br)cc12` has an AC50 of 29.8 µM.
`CCOC(=O)/C(=C\c1cccnc1)C(=O)c1cc(C(C)=O)c(Nc2ccccc2)s1` showed an AC50 of 4.1 µM.
With `C=C1/C=C(\C)[C@](C)(O)C[C@H](O)CC(=O)[C@H](O)[C@@H](O)[C@H](C)C[C@H](C)OC(=O)/C(C)=C/CC/C=C/[C@@H]2O[C@H]2C[C@H](C)C1` the AC50 was > 35 µM (inactive).
For `CC(=O)Nc1ccc(NC(=O)C(C)OC(=O)/C=C/c2cn(-c3ccccc3)nc2-c2cccnc2)cc1` (centres undefined), the AC50 was 27.5 µM.
Work on `O=C(NC1CCCC1)c1cccc2c1C(=O)c1ccc(/C=C/c3ccccc3)cc1S2(=O)=O` yielded an AC50 of 7.48 µM.
With `Clc1ccccc1CN(Cc1ccccc1)c1ncnc2nc[nH]c12` the AC50 was > 35 µM (inactive).
